Activity calls are given as the source filed them. No cut-off for these calls is given here.
Tests used:
EMT6 [1] = conditions: Mus musculus
Mus musculus [2] = test: % EMT-6 tumor regression response induced in BALB/c mice after ZnPc and Photofrin-mediated photodynamic therapy (PDT) at a concentration of 2 umol/kg; format: functional
Procedure, shortened: (§1)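 In male BALB/c mice (18–22 g), intradermal EMT-6 tumors on each hind thigh were grown 6–8 days to 3–5-mm diameter. Mice then received 1 or 2 μmol kg⁻¹ dye i.v. in Cremophor emulsion, with red-light exposure 24 h later. Scored as percent of animals showing complete tumor regression 3 weeks after PDT.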

EMT6 [3] = test: Light dose required to kill 90% of cells(EMT-6 mammary tumor cell line) after 24 hr incubation with 1 uM concentration; format: functional
Procedure, shortened: (§2)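 EMT-6 cells were seeded at 15 × 10³ per well and incubated 1 or 24 h at 37 °C with 1 μM dye from Cremophor emulsion in Waymouth 1% FBS. They were rinsed, refed with 15% FBS, and given red light (10 mW cm⁻²) over 0.1–20 J cm⁻². After overnight incubation, viability was read by MTT (595 nm). LD₉₀ was extrapolated from survival curves, with eightfold replicates per light dose and at least three experiments.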

Mus musculus [4] = species: Mus musculus; conditions: BALB/c, 2 umol/kg
EMT6 [5] = test: Light dose required to kill 90% of cells(EMT-6 mammary tumor cell line) after 1 hr incubation with 1 uM concentration; format: functional, Mus musculus
Procedure, shortened: as §2

EMT6 [6] = test: Drug dose required to kill 90% of cells(EMT-6 mammary tumor cell line) after 24 hr incubation with a fixed fluence of 2.4 J cm-2.; format: functional
Procedure, shortened: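 EMT-6 mouse mammary tumour cells were grown in Waymouth's medium with 15% FBS. They were seeded at 15 × 10³ per well overnight, then given dye (Cremophor emulsion diluted in Waymouth 1% FBS) for 1 or 24 h at 37 °C. Cells were rinsed and refed, then exposed to red light (λ > 590 nm, 10 mW cm⁻²) to 2.4 J cm⁻². MTT was read at 595 nm the next day. Dye-free cells set 100% survival.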

Mus musculus [7] = test: % EMT-6 tumor regression response induced in BALB/c mice after ZnPc and Photofrin-mediated photodynamic therapy (PDT) at a concentration of 1 uM/kg; format: functional
Procedure, shortened: as §1

Mus musculus [8] = test: % EMT-6 tumor edema response induced in BALB/c mice after ZnPc and Photofrin-mediated photodynamic therapy (PDT) at a concentration of 2 umol/kg; Important; format: functional, organism-based; conditions: tested as the Zn salt or complex
Procedure, shortened: (§3)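 Male BALB/c mice (18–22 g), shaved and depilated, bore EMT-6 tumors from intradermal injection of 2 × 10⁵ cells into each hind thigh. At 6–8 days (tumors 3–5-mm diameter, 2–3-mm thick), dye was given i.v. as a Cremophor emulsion (0.2 mL/20 g) at 1 or 2 μmol kg⁻¹. Red light followed 24 h later. Edema was scored 24 h after PDT as light (+), medium (++), important (+++) or extensive (++++).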

Mus musculus [9] = test: % EMT-6 tumor edema response induced in BALB/c mice after ZnPc and Photofrin-mediated photodynamic therapy (PDT) at a concentration of 1 umol/kg; Important; format: functional, organism-based; conditions: tested as the Zn salt or complex
Procedure, shortened: as §3

Mus musculus [10] = test: % EMT-6 tumor necrosis response induced in BALB/c mice after ZnPc and Photofrin-mediated photodynamic therapy (PDT) at a concentration of 1 uM/kg; format: functional
Mus musculus [11] = test: % EMT-6 tumor edema response induced in BALB/c mice after ZnPc and Photofrin-mediated photodynamic therapy (PDT) at a concentration of 1 umol/kg; Light; format: functional, organism-based; conditions: tested as the Zn salt or complex
Procedure, shortened: as §3

Mus musculus [12] = test: % EMT-6 tumor edema response induced in BALB/c mice after ZnPc and Photofrin-mediated photodynamic therapy (PDT) at a concentration of 2 umol/kg; Extensive; format: functional, organism-based; conditions: tested as the Zn salt or complex
Procedure, shortened: as §3

Mus musculus [13] = test: % EMT-6 tumor edema response induced in BALB/c mice after ZnPc and Photofrin-mediated photodynamic therapy (PDT) at a concentration of 1 umol/kg; Extensive; format: functional, organism-based; conditions: tested as the Zn salt or complex
Procedure, shortened: as §3

Mus musculus [14] = test: % EMT-6 tumor regression response induced in BALB/c mice after ZnPc and Photofrin-mediated photodynamic therapy (PDT) at a concentration of 10 uM/kg; format: functional
Mus musculus [15] = test: % EMT-6 tumor necrosis response induced in BALB/c mice after ZnPc and Photofrin-mediated photodynamic therapy (PDT) at a concentration of 10 uM/kg; format: functional, organism-based; conditions: tested as the Zn salt or complex
[16] = test system: V-79 (Cricetulus griseus); test: Drug dose required to kill 90% of cells after 1 hr incubation with a fixed fluence of 2.4 J cm-2. (assay with Chinese hamster V-79 fibroblasts)
Mus musculus [17] = test: % EMT-6 tumor edema response induced in BALB/c mice after ZnPc and Photofrin-mediated photodynamic therapy (PDT) at a concentration of 10 uM/kg; format: functional, organism-based; conditions: tested as the Zn salt or complex
[18] = Mus musculus, tested as the Zn salt or complex

For `[Zn+2].c1ccc2c(c1)-c1nc-2nc2[n-]c(nc3nc(nc4[n-]c(n1)c1ccccc41)-c1ccccc1-3)c1ccccc21` [(PHTHALOCYANINATO)ZINC(II)], the LC90 (EMT6 [1]) was “inactive”, the Tumor response (Mus musculus [2]) was 100% and the LD90 (EMT6 [3]; [18]) was “inactive”. For the same compound, the Tumor response (Mus musculus [4]) was “inactive”, the LD90 (EMT6 [5]) was 0.14 J cm**-2 and the LC90 (EMT6 [6]; [18]) was “inactive”.

For `Oc1cc2c(cc1O)-c1nc-2nc2[n-]c(nc3nc(nc4[n-]c(n1)c1ccccc41)-c1ccccc1-3)c1ccccc21.[Zn+2]`, the Tumor response (Mus musculus [7]) was 25%, the Tumor response (Mus musculus [8]) was “Important” and the Tumor response (Mus musculus [2]) was 0%. For the same compound, the LD90 (EMT6 [3]) was 0.25 J cm**-2, the LD90 (EMT6 [5]) was 2.4 J cm**-2 and the Tumor response (Mus musculus [9]) was “Important”. The LC90 (EMT6 [6]) was 300 nM and the Tumor response (Mus musculus [10]) was 62%.

For `Oc1ccc2c(c1)-c1nc-2nc2[n-]c(nc3nc(nc4[n-]c(n1)c1ccccc41)-c1ccccc1-3)c1ccc(O)cc21.[Zn+2]`, the Tumor response (Mus musculus [7]) was 0%, the Tumor response (Mus musculus [2]) was 75% and the LD90 (EMT6 [3]) was 0.4 J cm**-2. For the same compound, the LD90 (EMT6 [5]) was 7.5 J cm**-2, the Tumor response (Mus musculus [11]) was “Light” and the LC90 (EMT6 [6]) was 580 nM. The Tumor response (Mus musculus [10]) was 0%.

Compound `Oc1ccc2c(c1)-c1nc-2nc2[n-]c(nc3nc(nc4[n-]c(n1)c1ccccc41)-c1ccc(O)cc1-3)c1ccc(O)cc21.[Zn+2]` has an LD90 (EMT6 [3]) of 0.48 J cm**-2, an LD90 (EMT6 [5]) of 19 J cm**-2 and an LC90 (EMT6 [6]) of 800 nM.

With `Oc1ccc2c(c1)-c1nc-2nc2[n-]c(nc3nc(nc4[n-]c(n1)c1ccccc41)-c1ccccc1-3)c1ccccc21.[Zn+2]` the Tumor response (Mus musculus [7]) was 12%, the Tumor response (Mus musculus [12]) was “Extensive” and the Tumor response (Mus musculus [2]) was 25%. For the same compound, the LD90 (EMT6 [3]) was 0.15 J cm**-2, the LD90 (EMT6 [5]) was 0.4 J cm**-2 and the LC90 (EMT6 [6]) was 120 nM. The Tumor response (Mus musculus [13]) was “Extensive” and the Tumor response (Mus musculus [10]) was 100%.

For `Oc1ccc2c(c1)-c1nc-2nc2[n-]c(nc3nc(nc4[n-]c(n1)c1ccc(O)cc41)-c1ccc(O)cc1-3)c1ccc(O)cc21.[Zn+2]`, the Tumor response (Mus musculus [14]) was 0%, the Tumor response (Mus musculus [15]) was “inactive” and the LD90 (EMT6 [3]; [18]) was “inactive”. The LD90 (EMT6 [5]; [18]) was “inactive”, the LC90 [16] was >100000 nM and the LC90 (EMT6 [6]; [18]) was “inactive”. The Activity (Mus musculus [17]) was “inactive”.
